Results from different studies.
Compare with care: the assays were run in different laboratories.
AKR1B1: Aldo-keto reductase family 1 member B1 (AKR1B1, Homo sapiens, UniProt P15121)
LATS2: Serine/threonine-protein kinase LATS2 (LATS2, Homo sapiens, UniProt Q9NRM7)

SMILES	target	effect on	mode	technique	IC50
C=CC(=O)N1CCN(c2nc(=O)n(-c3c(C)ccnc3C(C)C)c3nc(-c4c(O)cccc4F)c(F)cc23)[C@@H](C)C1	GTPase HRas (HRAS, Homo sapiens, UniProt P01112, C181S/C184S/C186S/G12C)	enzyme activity	inhibitor		87.1 nM
COc1c(Cl)cccc1Nc1c(-c2ccncc2OC[C@@H]2COCCO2)[nH]c2c1C(=O)NCC2	Tyrosine-protein kinase Lck, phosphorylated (LCK, Homo sapiens, UniProt P06239)	enzyme activity	inhibitor	TR-FRET	1130 nM
COc1cc(CN(CCN)C(=O)c2cccs2)ccc1OCc1ccccc1	Transient receptor potential cation channel subfamily M member 8 (TRPM8, Homo sapiens, UniProt Q7Z2W7)	ion current	inhibitor	patch clamp	12 nM
Nc1cnccc1Nc1ccc(Cl)c(Cl)c1	Endonuclease 8-like 1 (NEIL1, Homo sapiens, UniProt Q96FI4)	enzyme activity	inhibitor		> 100000 nM
COc1cc(/C=N/NC(=S)N/N=C/c2ccc(C=O)cc2)ccc1Oc1ccnc2cc(Cl)ccc12	AKR1B1	enzyme activity	inhibitor	absorbance	12900 nM
OC1(c2ccc(-c3ccnc4[nH]cc(F)c34)cc2)CCCNC1 (stereo not drawn)	LATS2	enzyme activity	inhibitor	radiometric	10 nM
Cc1cc(-c2cc(O)ccc2Cl)cc2nnc(Nc3ccc(OCCN4CCCC4)cc3)nc12	Tyrosine-protein kinase Lck (LCK, Homo sapiens, UniProt P06239)	cell-free assay			0.292 nM
COc1cc(/C=N/NC(=S)N/N=C/c2ccc(F)cc2)ccc1Oc1ccnc2cc(Cl)ccc12	AKR1B1	enzyme activity	inhibitor	absorbance	19500 nM
O=C(Nc1c[nH]nc1-c1nc2cc(CN3CCOCC3)ccc2[nH]1)NC1CC1	LATS2	enzyme activity	inhibitor	radiometric	114 nM
COc1cc(/C=N/NC(=S)N/N=C/c2ccc(Br)cc2)ccc1Oc1ccnc2cc(Cl)ccc12	AKR1B1	enzyme activity	inhibitor	absorbance	8820 nM
OC1(c2ccc(-c3ccnc4[nH]cc(F)c34)cc2)CCCNCC1 (stereo not drawn)	LATS2	enzyme activity	inhibitor	radiometric	12 nM
COc1cc(/C=N/NC(=S)NN=Cc2ccc([N+](=O)[O-])o2)ccc1Oc1ccnc2cc(Cl)ccc12	AKR1B1	enzyme activity	inhibitor	absorbance	7850 nM
Cc1cc(-c2ccnc3[nH]cc(F)c23)cc(F)c1[C@@]1(O)[C@H](C)CN(C(=O)CN)C[C@@H]1C	LATS2	target engagement in cells		BRET	5.1 nM
COc1cc(/C=N/NC(=S)N/N=C/c2ccc(N(C)C)cc2)ccc1Oc1ccnc2cc(Cl)ccc12	AKR1B1	enzyme activity	inhibitor	absorbance	10400 nM
C[C@@H]1CNC[C@H](C)[C@@]1(O)c1ccc(-c2ccnc3[nH]cc(F)c23)cc1	LATS2	enzyme activity	inhibitor	radiometric	8.7 nM
